Data set [1] deals with T1, Multidrug resistance protein 1 (Candida albicans (strain SC5314 / ATCC MYA-2876) (Yeast)) (UniProt Q5ABU7).
T1 sequence (whole entry): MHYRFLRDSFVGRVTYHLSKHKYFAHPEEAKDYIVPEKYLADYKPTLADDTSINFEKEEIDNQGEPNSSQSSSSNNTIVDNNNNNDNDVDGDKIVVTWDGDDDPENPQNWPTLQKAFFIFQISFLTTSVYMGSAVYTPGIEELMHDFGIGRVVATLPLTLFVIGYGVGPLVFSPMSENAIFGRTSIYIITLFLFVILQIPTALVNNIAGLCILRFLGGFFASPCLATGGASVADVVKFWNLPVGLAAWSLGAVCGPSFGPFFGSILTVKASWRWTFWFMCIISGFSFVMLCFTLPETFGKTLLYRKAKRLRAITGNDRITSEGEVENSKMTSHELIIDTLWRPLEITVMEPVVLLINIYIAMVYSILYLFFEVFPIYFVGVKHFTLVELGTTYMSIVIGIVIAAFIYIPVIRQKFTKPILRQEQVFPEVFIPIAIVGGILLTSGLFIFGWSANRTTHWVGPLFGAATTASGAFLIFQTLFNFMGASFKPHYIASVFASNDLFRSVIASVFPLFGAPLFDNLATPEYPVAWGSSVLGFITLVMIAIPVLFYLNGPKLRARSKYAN
Nature of the data set: Inhibition of Candida albicans MDR1-mediated fluconazole resistance in Saccharomyces cerevisiae DSY 416 up to 90 uM.

Data set [2] concerns Saccharomyces cerevisiae. Nature of the data set: Potentiation of fluconazole-induced antifungal activity against Saccharomyces cerevisiae DSY 390 assessed as fractional inhibitory concentration at 0.1 uM after 40 to 48 hrs by checkerboard assay. It counts as functional. Put shortly:
(§1)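 Checkerboard in 96-well format: FLU serially diluted along one axis and partner agent along the other, covering all combinations. S. cerevisiae pump strains or null strain at 1.0 × 10^4 CFU/mL in YPD, 30 °C for 40-48 h, growth read at 630 nm. FIC uses IC50 endpoint; FLU at 0.5 µM (null pump), 50 µM (CDR1, MDR1), 1.56 µM (CDR2), 3.13 µM (FLU1).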

The test system of data set [3] is Saccharomyces cerevisiae. Nature of the data set: Antifungal activity against Saccharomyces cerevisiae DSY 426 expressing Candida albicans FLU1 after 40 to 48 hrs by serial dilution method. The class given is functional, organism-based. Put shortly:
(§2)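 S. cerevisiae strains carrying C. albicans efflux pumps, grown 1-2 days from frozen stocks on YNB-URA/TRYP selection agar at 30 °C. Modified NCCLS broth microdilution: serial dilutions in 0.9% saline (compounds dissolved in DMSO), inoculum 1.0 × 10^4 CFU/mL in YPD. Incubated 30 °C for 40-48 h and read at 630 nm before and after. IC50 = 50% growth inhibition; MIC = lowest concentration with no detectable growth.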

Data set [4] deals with Saccharomyces cerevisiae. Nature of the data set: Potentiation of fluconazole-induced antifungal activity against Saccharomyces cerevisiae DSY 416 expressing Candida albicans MDR1 assessed as fractional inhibitory concentration at 0.1 uM after 40 to 48 hrs by checkerboard assay. It counts as functional. The gist of the method: as §1
Data set [5] has as its system Saccharomyces cerevisiae. Nature of the data set: Potentiation of fluconazole-induced antifungal activity against Saccharomyces cerevisiae DSY 415 expressing Candida albicans CDR1 assessed as fractional inhibitory concentration at 0.1 uM after 40 to 48 hrs by checkerboard assay. It counts as functional. Put shortly: as §1
Data set [6] relates to Saccharomyces cerevisiae. Nature of the data set: Antifungal activity against Saccharomyces cerevisiae DSY 416 expressing Candida albicans MDR1 after 40 to 48 hrs by serial dilution method. It counts as functional, organism-based. To be noted: for MIC: DSY 416; for IC50: DSY 416, MDR1. Put shortly:
(§3)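 S. cerevisiae strains (null pump DSY 390, or carrying C. albicans CDR1, MDR1, CDR2, FLU1 pumps) were grown from −80 °C glycerol stocks on YNB-URA/TRYP selection agar at 30 °C. The modified NCCLS broth microdilution used compound serially diluted in 0.9% saline from DMSO, with YPD inoculum at 1.0 × 10^4 CFU/mL final. Plates were read at OD630 before and after 40-48 h at 30 °C. IC50 = 50% growth inhibition; MIC = no detectable growth.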

The subject of data set [7] is Saccharomyces cerevisiae. Nature of the data set: Antifungal activity against Saccharomyces cerevisiae DSY 417 expressing Candida albicans CDR2 after 40 to 48 hrs by serial dilution method. The class given is functional, organism-based. The gist of the method: as §3
The subject of data set [8] is Saccharomyces cerevisiae. Nature of the data set: Antifungal activity against Saccharomyces cerevisiae DSY 390 after 40 to 48 hrs by serial dilution method. It counts as functional, organism-based. Put shortly:
as §3

The test system of data set [9] is Saccharomyces cerevisiae. Nature of the data set: Potentiation of fluconazole-induced antifungal activity against Saccharomyces cerevisiae DSY 417 expressing Candida albicans CDR2 assessed as fractional inhibitory concentration at 0.1 uM after 40 to 48 hrs by checkerboard assay. It counts as functional. Put shortly:
as §1

Data set [10] relates to Saccharomyces cerevisiae. Nature of the data set: Antifungal activity against Saccharomyces cerevisiae DSY 415 expressing Candida albicans CDR1 after 40 to 48 hrs by serial dilution method. It counts as functional, organism-based. The gist of the method:
as §2

The test system of data set [11] is Saccharomyces cerevisiae. Nature of the data set: Potentiation of fluconazole-induced antifungal activity against Saccharomyces cerevisiae DSY 426 expressing Candida albicans FLU1 assessed as fractional inhibitory concentration at 0.1 uM after 40 to 48 hrs by checkerboard assay. The class given is functional. Put shortly: as §1
In data set [12] the test system is Saccharomyces cerevisiae. Nature of the data set: Potentiation of fluconazole-induced antifungal activity against Saccharomyces cerevisiae DSY 390 assessed as fractional inhibitory concentration at 3.1 uM after 40 to 48 hrs by checkerboard assay. The class given is functional. Put shortly:
(§4)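 This was a checkerboard in a modified NCCLS microdilution: fluconazole and second agent were each serially diluted in saline and combined in all concentration pairs. Pump-expressing or null S. cerevisiae inoculum was 1.0 × 10^4 CFU/mL in YPD, with OD630 read before and after 40-48 h at 30 °C. FIC used IC50 as endpoint. FLU levels for FIC were 0.5 µM (null), 50 µM (CDR1, MDR1), 1.56 µM (CDR2) and 3.13 µM (FLU1).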

For data set [13], the system named is Saccharomyces cerevisiae. Nature of the data set: Potentiation of fluconazole-induced antifungal activity against Saccharomyces cerevisiae DSY 415 expressing Candida albicans CDR1 assessed as fractional inhibitory concentration at 3.1 uM after 40 to 48 hrs by checkerboard assay. The class given is functional. Put shortly: as §4
For data set [14], the system named is Saccharomyces cerevisiae. Nature of the data set: Potentiation of fluconazole-induced antifungal activity against Saccharomyces cerevisiae DSY 416 expressing Candida albicans MDR1 assessed as fractional inhibitory concentration at 3.1 uM after 40 to 48 hrs by checkerboard assay. The class given is functional. The gist of the method: as §4
Data set [15] deals with Saccharomyces cerevisiae. Nature of the data set: Potentiation of fluconazole-induced antifungal activity against Saccharomyces cerevisiae DSY 426 expressing Candida albicans FLU1 assessed as fractional inhibitory concentration at 3.1 uM after 40 to 48 hrs by checkerboard assay. The class given is functional. The gist of the method:
as §4

Data set [16] concerns Saccharomyces cerevisiae. Nature of the data set: Potentiation of fluconazole-induced antifungal activity against Saccharomyces cerevisiae DSY 417 expressing Candida albicans CDR2 assessed as fractional inhibitory concentration at 3.1 uM after 40 to 48 hrs by checkerboard assay. The class given is functional. Put shortly:
as §4

The test system of data set [17] is Saccharomyces cerevisiae. Nature of the data set: Potentiation of fluconazole-induced antifungal activity against Saccharomyces cerevisiae DSY 416 expressing Candida albicans MDR1 assessed as fractional inhibitory concentration at 3.8 uM after 40 to 48 hrs by checkerboard assay. The class given is functional. The gist of the method: as §1
In data set [18] the test system is T47D. Nature of the data set: Cytotoxicity against human T47D cells at 10 uM after 48 hrs by neutral red staining. The class given is cell-based. The gist of the method: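 T47D cells in DMEM/F12 with 10% FBS and penicillin/streptomycin, plated at 30 000 cells/well. After 24 h, compound added at final 0.03-10 µM and incubated 24 and 48 h at 37 °C. Then Neutral Red 0.15 mg/mL for 2 h, lysis in 0.04 N HCl/2-propanol, A540 minus A630. Viability given as percent of control.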

Data set [19] concerns Saccharomyces cerevisiae. Nature of the data set: Antifungal activity against Saccharomyces cerevisiae DSY 416 expressing Candida albicans MDR1 after 40 to 48 hrs by serial dilution method in presence of 33 uM fluconazole. The class given is functional, organism-based. To be noted: DSY 416, MDR1. The gist of the method:
as §2

For data set [20], the system named is Saccharomyces cerevisiae. Nature of the data set: Potentiation of fluconazole-induced antifungal activity against Saccharomyces cerevisiae DSY 390 assessed as fractional inhibitory concentration at 3.8 uM after 40 to 48 hrs by checkerboard assay. It counts as functional. Put shortly:
as §1

For data set [21], the system named is Saccharomyces cerevisiae. Nature of the data set: Antifungal activity against Saccharomyces cerevisiae DSY 415 expressing Candida albicans CDR1 after 40 to 48 hrs by serial dilution method in absence of fluconazole. It counts as functional, organism-based. Put shortly:
as §2

The test system of data set [22] is Saccharomyces cerevisiae. Nature of the data set: Potentiation of fluconazole-induced antifungal activity against Saccharomyces cerevisiae DSY 417 expressing Candida albicans CDR2 assessed as fractional inhibitory concentration at 3.8 uM after 40 to 48 hrs by checkerboard assay. The class given is functional. The gist of the method:
as §1

The test system of data set [23] is Saccharomyces cerevisiae. Nature of the data set: Antifungal activity against Saccharomyces cerevisiae DSY 415 expressing Candida albicans CDR1 after 40 to 48 hrs by serial dilution method in presence of 33 uM fluconazole. It counts as functional, organism-based. The gist of the method: as §2
Data set [24] deals with Saccharomyces cerevisiae. Nature of the data set: Potentiation of fluconazole-induced antifungal activity against Saccharomyces cerevisiae DSY 415 expressing Candida albicans CDR1 assessed as fractional inhibitory concentration at 3.8 uM after 40 to 48 hrs by checkerboard assay. It counts as functional. The gist of the method: as §1
Data set [25] relates to Saccharomyces cerevisiae. Nature of the data set: Potentiation of fluconazole-induced antifungal activity against Saccharomyces cerevisiae DSY 426 expressing Candida albicans FLU1 assessed as fractional inhibitory concentration at 3.8 uM after 40 to 48 hrs by checkerboard assay. It counts as functional. The gist of the method:
as §1

Data set [26] deals with Saccharomyces cerevisiae. Nature of the data set: Antifungal activity against Saccharomyces cerevisiae DSY 416 expressing Candida albicans MDR1 after 40 to 48 hrs by serial dilution method in absence of fluconazole. The class given is functional, organism-based. The note with it: DSY 416, MDR1. Put shortly:
as §2

≈ marks a conversion by molar mass, not a printed value. Calls of active or inactive are those of the source. The rule behind the calls is not given here.

Take `CC(=O)OC[C@]12CC[C@H](OC(C)=O)C[C@]1(O)[C@@H](OC(C)=O)C=C1[C@@H]3CC[C@H]([C@H](C)CCCC(C)C)[C@@]3(C)C[C@@H]3O[C@@]132`: in data set [1], the result was inactive.

`C[C@@H]1[C@H](O)[C@@H](C)/C=C/C=C/C=C/C=C/C=C/C=C/C=C/[C@H](O[C@@H]2O[C@H](C)[C@@H](O)[C@H](N)[C@@H]2O)C[C@@H]2O[C@](O)(C[C@@H](O)C[C@@H](O)[C@H](O)CC[C@@H](O)C[C@@H](O)CC(=O)O[C@H]1C)C[C@H](O)[C@H]2C(=O)O` [AMPHOTERICIN B]: the “fractional inhibitory concentration index (FICI)” value in data set [2] stood at 1.85; in [4], 1.42; in data set [5], 0.89; in data set [9] it was 1.58; in data set [11] it was 0.97. Besides, the half-maximal inhibitory concentration (IC50) (in general, the concentration at which inhibition is half-maximal) worked out at 0.55 µM in data set [3]; 550 nM in data set [6]; 0.55 µM in [7]; 550 nM in data set [8]; 0.55 µM in data set [10]. Also, the MIC in [3], in data set [6], in data set [7], in data set [8] and in data set [10] was 0.75 µM (≈ 0.693 µg/mL) throughout.

Regarding `OC(Cn1cncn1)(Cn1cncn1)c1ccc(F)cc1F` [FLUCONAZOLE], the IC50 was 35 µM in [3]; over 400000 nM in data set [6]; 15 µM in data set [7]; 3500 nM in data set [8]; 300 µM in data set [10]. Also, the minimum inhibitory concentration (MIC) (usually the lowest concentration that inhibits growth of the organism) is 50 µM (≈ 15.3 µg/mL) in data set [3]; over 400 µM in data set [6]; 25 µM (≈ 7.66 µg/mL) in [7]; 8 µM (≈ 2.45 µg/mL) in data set [8]; 400 µM (≈ 123 µg/mL) in data set [10].

Regarding `CC(C)[C@@H]1OC(=O)[C@@H](Cc2ccccc2)N(C)C(=O)[C@H](C(C)C)OC(=O)[C@@H](Cc2ccccc2)N(C)C(=O)[C@H](C(C)C)OC(=O)[C@@H](Cc2ccccc2)N(C)C1=O` [BEAUVERICIN], the “fractional inhibitory concentration index (FICI)” value in data set [12] was 2.57; in data set [13], 0.045; in data set [14], 2; in [15] it was 2; in [16], 1.3.

`CC(=O)O[C@H]1C=C2[C@@H]3CC[C@H]([C@H](C)CCCC(C)C)[C@@]3(C)C[C@@H]3O[C@@]23[C@@]2(CO)CC[C@H](O)C[C@]12O`: the “fractional inhibitory concentration index (FICI)” value in data set [17] stood at 0.05; in data set [20], 1.85; in [22] it was 1.6; in data set [24] it was 0.88; in [25], 1.26. For the same molecule, the Activity entry in [18] is on record as “Non-toxic”. Moreover, the IC50 in data set [19] is under 4 µM; in data set [21], over 104 µM; in data set [23], 31 µM; in data set [10], over 30 µM; in data set [26], over 104 µM.

Values taken from ChEMBL document CHEMBL1138434 (J Nat Prod, 2003).
